Experiment [1] relates to Plasma. The experiment in a line: Antioxidant activity against LDL-susceptible to oxidation in New Zealand White rabbit plasma assessed as increase in conjugated diene formation at 12.5 ug/mL after 30 mins. The class given is functional, Oryctolagus cuniculus. Summed up:
(§1)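 LDL in phosphate-buffered KCl dialysis buffer (pH 7.4), dialysed 4 h at 4 °C in the dark and diluted to 0.25 mg LDL/mL (protein by Lowry, BSA standard). Compound (final 1.25, 2.5 or 5.0 × 10-5 g/mL) or saline vehicle preincubated ~30 min at 20 °C. Oxidation started with CuSO4 (final 5.0 µmol/L), 37 °C for 4 h. A234 monitored; conjugated diene increase = (A4h − A0h)/A0h × 100%.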

Experiment [2] has as its system Plasma. Briefly: Antioxidant activity against LDL-susceptible to oxidation in New Zealand White rabbit plasma assessed as increase in conjugated diene formation at 25 ug/mL after 30 mins. The class given is functional, Oryctolagus cuniculus. Summed up: as §1
For experiment [3], the system named is Plasma. The experiment in a line: Antioxidant activity against LDL-susceptible to oxidation in New Zealand White rabbit plasma assessed as increase in conjugated diene formation at 50 ug/mL after 30 mins. The class given is functional, Oryctolagus cuniculus. Summed up: as §1
Experiment [4] concerns Brain. The experiment in a line: Antioxidant activity against lipid peroxidation in Wistar rat brain assessed as inhibition of malondialdehyde release at 25 ug/mL by thiobarbituric acid method relative to control. The class given is functional, tissue-based. Also on record: scale not given: the % may be the effect or the level left. Summed up:
(§2)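 Male Wistar rat brain homogenised fresh (10% w/v) in 50 mM phosphate buffer, pH 7.4; protein by Lowry. Aliquots incubated 30 min at 37 °C with compound (final 1.25, 2.5 or 5.0 × 10-5 g/mL) or saline vehicle. Stopped with SDS, then TBA in HCl/acetic acid, boiled 15 min. Chromogen extracted into n-butanol–pyridine (15:1); A532 read against MDA standards.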

The test system of experiment [5] is Brain. The experiment in a line: Antioxidant activity against lipid peroxidation in Wistar rat brain assessed as inhibition of malondialdehyde release at 50 ug/mL by thiobarbituric acid method relative to control. Type of experiment: functional, tissue-based. Also noted: scale not given: the % may be the effect or the level left. Summed up:
as §2

In experiment [6] the test system is Brain. The experiment in a line: Antioxidant activity against lipid peroxidation in Wistar rat brain assessed as inhibition of malondialdehyde release at 12.5 ug/mL by thiobarbituric acid method relative to control. The class given is functional, tissue-based. Also noted: scale not given: the % may be the effect or the level left. Summed up:
as §2

Consider 5 compounds from ChEMBL document CHEMBL1148984, “Bioactive compounds from the seeds of Punica granatum (pomegranate)” (2004).

On to `COc1cc(/C=C/CO[C@@H]2O[C@H](CO[C@@H]3OC[C@](O)(CO)[C@H]3O)[C@@H](O)[C@H](O)[C@H]2O)cc(OC)c1O`, for which the Activity in the experiment with Plasma [1] was 17.6%; with Plasma [2], 14.4%; with Brain [4], 29.8%; in the experiment with Brain [5] it was 32.1%; in the experiment with Brain [6], 26.5%. Further, in the experiment on Plasma [3], the Conjugated diene increase was determined as 12.2%.

On to `COc1cc2c(=O)oc3c(OC)c(O)cc4c(=O)oc(c1OC)c2c34`, for which the Activity in the experiment with Plasma [1] turned out to be 29.8%; in the experiment with Plasma [2], 27.2%; in the experiment with Brain [4] it was 24.6%; with Brain [5] it was 31.1%; in the experiment on Brain [6], 18.3%. The Conjugated diene increase in the experiment with Plasma [3] was 21%.

Turning to `COc1c(O)cc2c(=O)oc3c(OC)c(O)cc4c(=O)oc1c2c34`, the Activity stood at 27% with Plasma [1]; 28.9% in the experiment with Plasma [2]; 20.1% with Brain [4]; 28.1% in the experiment on Brain [5]; 21.8% with Brain [6]. Also, the Conjugated diene increase in the experiment on Plasma [3] was found to be 20.4%.

For `O=C1O[C@H]([C@@H](O)CO)C(O)=C1O` [ASCORBIC ACID], the Activity in the experiment on Plasma [1] amounted to 3.7%; in the experiment on Brain [6], 50.1%.

Regarding `COc1cc(/C=C/CO[C@@H]2O[C@H](CO[C@@H]3OC[C@](O)(CO)[C@H]3O)[C@@H](O)[C@H](O)[C@H]2O)ccc1O`, the Activity in the experiment with Plasma [1] was 15.4%; in the experiment with Plasma [2], 10.5%; with Brain [4], 32.4%; in the experiment on Brain [5], 35.6%; with Brain [6] it was 28.9%. The Conjugated diene increase in the experiment on Plasma [3] was found to be 7.3%.
